Source: ChEMBL document CHEMBL3525925, “In vitro studies on the oxidative metabolism of 20(s)-ginsenoside Rh2 in human, monkey, dog, rat, and mouse liver microsomes, and human liver s9” (Drug Metab Dispos, 2012)

Columns and labels:
[1] = Drug excretion in rat feces at 50 mg/kg, po; type: ADME, organism-based; design: dose 50 mg/kg, route oral; conditions: faeces, read-out: Drug excretion
Liver microsome = experiment: Drug metabolism in human liver microsomes assessed as oxidative metabolism at 10 uM in presence of 10 uM ketoconazole CYP3A inhibitor; type: ADME
Procedure, shortened: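 Pooled human liver microsomes (1 mg/ml, mixed-gender, 50 donors), 10 µM Rh2, 2 mM NADPH and selective inhibitor in 100 mM potassium phosphate pH 7.4; 37°C, 60 min; ice-cold acetonitrile stop; uninhibited controls; duplicates; formation of M1-2, M1-3 and M1-4+M1-5 quantified by LC/ion-trap MSn.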

Cytochrome P450 1B1 = biological target: T1, Cytochrome P450 1B1 (Homo sapiens, UniProt Q16678); experiment: Drug metabolism in human recombinant CYP1B1 mediated oxidative metabolism at 10 uM; type: ADME; conditions: recombinant enzyme
T1 sequence (Q16678 whole entry): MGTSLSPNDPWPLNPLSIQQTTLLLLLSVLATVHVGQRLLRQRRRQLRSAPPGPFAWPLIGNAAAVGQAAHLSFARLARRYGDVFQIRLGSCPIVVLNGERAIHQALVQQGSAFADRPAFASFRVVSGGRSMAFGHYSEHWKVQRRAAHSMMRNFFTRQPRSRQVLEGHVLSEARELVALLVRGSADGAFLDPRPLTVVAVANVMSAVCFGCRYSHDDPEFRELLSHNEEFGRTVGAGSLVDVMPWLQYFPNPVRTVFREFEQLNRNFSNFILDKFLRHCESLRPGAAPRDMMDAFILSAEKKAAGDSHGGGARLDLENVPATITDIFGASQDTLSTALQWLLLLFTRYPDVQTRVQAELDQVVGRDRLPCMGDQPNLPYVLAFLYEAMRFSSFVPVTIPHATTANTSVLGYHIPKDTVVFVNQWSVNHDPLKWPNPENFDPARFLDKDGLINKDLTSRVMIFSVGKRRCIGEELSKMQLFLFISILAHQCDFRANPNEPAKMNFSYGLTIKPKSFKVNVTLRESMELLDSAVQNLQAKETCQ
Procedure, shortened: (§1)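 Recombinant human P450 at 50 nM incubated with 10 µM Rh2 and 2 mM NADPH in 100 mM potassium phosphate pH 7.4, 37°C, 60 min; ice-cold acetonitrile stop; duplicates; metabolites detected by LC/ion-trap MSn.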

Liver = experiment: Drug uptake in rat liver at 50 mg/kg, po; type: ADME, organism-based; design: dose 50 mg/kg, route oral; conditions: in vivo, read-out: Drug uptake
Cytochrome P450 2D6 = Cytochrome P450 2D6 (Homo sapiens, UniProt P10635); experiment: Drug metabolism in human recombinant CYP2D6 mediated oxidative metabolism at 10 uM; type: ADME; conditions: recombinant enzyme; procedure, shortened: as §1
Cytochrome P450 4A11 = biological target: T2, Cytochrome P450 4A11 (Homo sapiens, UniProt Q02928); experiment: Drug metabolism in human recombinant CYP4A11 mediated oxidative metabolism at 10 uM; type: ADME; conditions: recombinant enzyme; procedure, shortened: as §1
T2 sequence (Q02928 whole entry): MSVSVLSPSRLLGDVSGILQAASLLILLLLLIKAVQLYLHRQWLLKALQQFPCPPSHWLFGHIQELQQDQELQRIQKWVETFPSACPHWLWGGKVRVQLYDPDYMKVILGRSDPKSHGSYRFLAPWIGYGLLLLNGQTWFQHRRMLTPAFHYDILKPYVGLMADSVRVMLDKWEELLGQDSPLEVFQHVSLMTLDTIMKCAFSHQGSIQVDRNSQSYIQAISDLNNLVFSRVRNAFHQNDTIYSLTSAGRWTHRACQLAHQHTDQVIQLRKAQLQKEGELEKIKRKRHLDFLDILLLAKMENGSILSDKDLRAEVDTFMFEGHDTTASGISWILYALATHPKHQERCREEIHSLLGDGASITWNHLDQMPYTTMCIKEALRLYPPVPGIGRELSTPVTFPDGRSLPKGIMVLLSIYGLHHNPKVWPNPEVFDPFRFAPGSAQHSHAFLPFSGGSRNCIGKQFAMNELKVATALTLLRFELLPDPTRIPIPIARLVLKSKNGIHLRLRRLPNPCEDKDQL

Cytochrome P450 2A6 = biological target: T3, Cytochrome P450 2A6 (Homo sapiens, UniProt P11509); experiment: Drug metabolism in human recombinant CYP2A6 mediated oxidative metabolism at 10 uM; type: ADME; conditions: recombinant enzyme; procedure, shortened: as §1
T3 sequence (P11509 whole entry): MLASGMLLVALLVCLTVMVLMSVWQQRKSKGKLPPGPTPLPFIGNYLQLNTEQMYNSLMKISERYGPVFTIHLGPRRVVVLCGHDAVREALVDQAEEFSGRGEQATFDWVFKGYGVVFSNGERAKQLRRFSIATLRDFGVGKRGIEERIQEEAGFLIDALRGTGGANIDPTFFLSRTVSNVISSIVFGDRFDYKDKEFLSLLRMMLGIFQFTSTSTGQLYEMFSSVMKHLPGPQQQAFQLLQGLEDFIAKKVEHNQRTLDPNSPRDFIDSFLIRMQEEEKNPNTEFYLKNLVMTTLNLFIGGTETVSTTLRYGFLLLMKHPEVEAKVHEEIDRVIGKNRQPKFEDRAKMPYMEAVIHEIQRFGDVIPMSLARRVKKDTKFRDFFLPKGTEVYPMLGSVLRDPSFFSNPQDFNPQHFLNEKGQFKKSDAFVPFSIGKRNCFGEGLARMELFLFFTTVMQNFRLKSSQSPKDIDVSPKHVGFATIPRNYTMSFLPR

Chain of Cytochrome P450 2D6 (P10635 whole entry): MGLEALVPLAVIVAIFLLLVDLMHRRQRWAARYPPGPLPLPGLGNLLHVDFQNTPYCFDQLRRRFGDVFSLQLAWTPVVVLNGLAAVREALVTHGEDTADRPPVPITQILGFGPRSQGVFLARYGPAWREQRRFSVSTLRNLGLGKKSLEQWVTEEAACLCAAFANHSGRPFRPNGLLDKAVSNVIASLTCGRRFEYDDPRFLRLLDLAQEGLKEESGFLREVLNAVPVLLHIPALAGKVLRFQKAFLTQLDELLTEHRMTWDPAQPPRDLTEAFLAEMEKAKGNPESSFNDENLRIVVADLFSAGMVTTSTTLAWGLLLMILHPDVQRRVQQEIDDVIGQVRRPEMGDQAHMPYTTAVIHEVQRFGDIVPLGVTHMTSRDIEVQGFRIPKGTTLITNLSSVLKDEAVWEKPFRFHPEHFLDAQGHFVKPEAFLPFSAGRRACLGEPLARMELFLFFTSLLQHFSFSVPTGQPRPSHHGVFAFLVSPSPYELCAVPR

CC(C)=CCC[C@](C)(O)[C@H]1CC[C@]2(C)[C@@H]1[C@H](O)C[C@@H]1[C@@]3(C)CC[C@H](O[C@@H]4O[C@H](CO)[C@@H](O)[C@H](O)[C@H]4O)C(C)(C)[C@@H]3CC[C@]12C [GINSENOSIDE RH2]
dose excreted [1]: < 10% | Drug metabolism (Liver microsome): metabolite_not_detected | Drug metabolism (Cytochrome P450 1B1): metabolite_not_detected | concentration (Liver): 60 µM | Drug metabolism (Cytochrome P450 2D6): metabolite_not_detected | Drug metabolism (Cytochrome P450 4A11): metabolite_not_detected | Drug metabolism (Cytochrome P450 2A6): metabolite_not_detected
